Compound activity from PubChem BioAssay.
UCH37 DUB inh = inhibitors of human UCH37 deubiquitinase, primary screen, biochemical, Ub-AMC cleavage, fluorescence; purified proteasome/UCH37; inhibition, % (concentration not given with the values); actives 0.33% (n = 330,000); AID 588478, 2011;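 active means mean inhibition over replicate wells above about 20%, limit read from the data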;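 further: 0% = compound-free wells with enzyme and 100% = wells lacking proteasome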
Target sequence (Q9Y5K5 whole entry, looked up): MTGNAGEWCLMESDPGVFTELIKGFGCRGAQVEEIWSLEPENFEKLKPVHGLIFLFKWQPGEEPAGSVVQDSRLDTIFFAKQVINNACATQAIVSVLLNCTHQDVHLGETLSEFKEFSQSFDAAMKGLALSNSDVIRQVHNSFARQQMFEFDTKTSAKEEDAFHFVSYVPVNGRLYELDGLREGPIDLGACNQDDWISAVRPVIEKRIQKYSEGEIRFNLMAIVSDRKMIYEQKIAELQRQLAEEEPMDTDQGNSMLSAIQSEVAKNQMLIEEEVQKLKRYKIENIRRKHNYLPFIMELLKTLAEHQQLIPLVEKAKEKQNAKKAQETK
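Reagent: Ub-AMC substrate; assay system: Proteasome-associated human UCH37 deubiquitinase; controls: no-proteasome and no-compound wells; read-out: % inhibition of Ub-AMC cleavage fluorescence; timing: 30 min preincubation with enzyme, 25 min cleavage at room temperature; signal: AMC fluorescence from Ub-AMC cleavage, excitation 355 nm, emission 460 nm; buffer or medium: Tris-HCl pH 7.4 plus ovalbumin, ATP-MgCl2, DTT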
PKA-R1A activ = activators of PKA-R1A holoenzyme, primary screen, biochemical, fluorescence polarization, Cy5-IP20, bovine R1A, mouse PKAc; cAMP-dependent protein kinase type I-alpha regulatory subunit (Bos taurus) + …; PKA-R1A dissociation; scaled: DMSO 0%, 113 µM cGMP 100%; activation, % at 11.4 µM; actives 0.083% (n = 340,000); AID 504707, 2011;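 active means percent activation above the mean of all tested compounds plus 3 SD, cut at about 19% in these data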;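 further: higher means more PKAc released from R1A so a rise in polarization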
Rin1 Abl inh = inhibitors of Rin1-Abl protein binding, primary screen, biochemical, TR-FRET; actives 0.4% (n = 360,000); inhibition, % at 7.35 µM; in the data active means inhibition above about 5%, passing the limit was not always enough
PKA-R2B activ = activators of PKA-R2B holoenzyme, primary screen, biochemical, fluorescence polarization, Cy5-IP20, human. PKA-R2B holoenzyme dissociation; R2B truncated from residue 108, S112A mutant; 0% DMSO only, 100% 113 µM cGMP. activation, % at 11.4 µM. actives 0.079% (n = 340,000). AID 504700, 2011;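 active means activation above a cutoff set at the mean over all compounds plus 3 SD, cut at about 18% in these data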;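 further: higher means more holoenzyme dissociation and a rise in polarization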
Rin1 Abl conf = Rin1-Abl binding inhibitor retest, confirmation, biochemical, TR-FRET; shares compounds with Rin1 Abl inh; purified proteins; inhibition, % at 7.35 µM; actives 49% (n = 1,300); AID 602124, 2011
GFP quench = GFP fluorescence inhibitors and quenchers, artefact control for Rin1-Abl interaction inhibitor project, biochemical; inhibitors/quenchers counterscreen; shares compounds with Rin1 Abl inh; inhibition, % at 6.75 µM; actives 8.5% (n = 1,300);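 further: ABL1-eGFP fusion protein alone without its partner RIN1-SBP; 0% = protein with vehicle and 100% = wells lacking protein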
GFP quench DR = GFP fluorescence inhibitors and quenchers, dose response, artefact control for Rin1-Abl interaction inhibitor project, biochemical | AID 602182, 2012 | shares compounds with Rin1 Abl inh | 230 tested, under 10 active | GFP fluorescence interference/quenching counterscreen | IC50, µM; call rule not given here;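 further: ABL1-eGFP fusion protein alone without its RIN1 binding partner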
Starred values were filed as active, the others as inactive. Compounds with a hit are over-represented: about 0.79% of the library has one in this group of screens. Unless noted, no stated cut-off is given here; in the data, active means inhibition above about 6.5%; inactive means the rest.

How did O=C(O)CC1(CC(=O)Nc2cccc(C(=O)O)c2)CCCC1 do in these assays?
UCH37 DUB inh: 2.5; PKA-R1A activ: -8.8; Rin1 Abl inh: 8.0*; PKA-R2B activ: 3.0; Rin1 Abl conf: -1.8; GFP quench: -0.3

Results for COc1ccc(/C=N\NC(=O)c2cc(O)c(O)c(O)c2)cc1COc1ccc(C(=O)OCC(C)C)cc1 ?
PKA-R1A activ: 0.1; Rin1 Abl inh: 15.3*; PKA-R2B activ: -4.5; Rin1 Abl conf: 10.9*; GFP quench: 5.8

Results for CS(=O)(=O)n1nc(-c2ccc(Cl)cc2)nc1N ?
UCH37 DUB inh: -0.6; PKA-R1A activ: -8.6; Rin1 Abl inh: 2.4; PKA-R2B activ: -7.8

Results for C=C1CN(Cc2ccccc2)S(=O)(=O)c2ccccc21 ?
UCH37 DUB inh: 3.6; PKA-R1A activ: -6.2; Rin1 Abl inh: 3.9; PKA-R2B activ: -8.4

What do the screens show for `Nc1ccc(C(=O)O)c(O)c1`?
UCH37 DUB inh: -1.7; PKA-R1A activ: -2.2; Rin1 Abl inh: 0.0; PKA-R2B activ: 5.4

How did Cc1ccc(-c2nnc(SCC(=O)Nc3nccs3)n2N)cc1 do in these assays?
UCH37 DUB inh: 1.7; PKA-R1A activ: -9.4; Rin1 Abl inh: 8.0*; PKA-R2B activ: -1.8; Rin1 Abl conf: 9.9*; GFP quench: 0.2

How did COc1cc(OC)c2c(c1O)OC(c1ccccc1)CC2=O (stereo not given) do in these assays?
UCH37 DUB inh: 0.0; PKA-R1A activ: -4.4; Rin1 Abl inh: 16.2*; PKA-R2B activ: -10.7; Rin1 Abl conf: 9.2*; GFP quench: 1.5

What do the screens show for `CC(=O)OCCN(CCCn1c(-c2ccncc2)nc2ccccc21)c1nc(CN2CCCCC2)cs1`?
UCH37 DUB inh: 0.4; PKA-R1A activ: -1.9; Rin1 Abl inh: 8.4*; PKA-R2B activ: -8.1; Rin1 Abl conf: 2.0; GFP quench: -0.3

What do the screens show for `COc1ccc(CN(C)CC(=O)Nc2cccc(S(N)(=O)=O)c2)c(OC)c1OC`?
UCH37 DUB inh: 2.9; PKA-R1A activ: -12.0; Rin1 Abl inh: -4.1; PKA-R2B activ: -4.2

What do the screens show for `Cc1cccc(-c2c3c(=O)n(C)c(=O)n(C)c3cn2CCO)c1`?
UCH37 DUB inh: 3.1; PKA-R1A activ: -8.1; Rin1 Abl inh: 1.7; PKA-R2B activ: -1.2

How did O=C(c1ccc(Cl)cc1)C1C2C(=O)N(c3ccccc3)C(=O)C2C2CCCN21 (stereo not given) do in these assays?
UCH37 DUB inh: 3.9; PKA-R1A activ: 3.8; Rin1 Abl inh: -3.1; PKA-R2B activ: -3.6

Results for CC(=O)c1cccc(-c2ccnc3c2CC(C(=O)NCc2ccc(N4CCN(C)CC4)cc2)O3)c1 (stereo not given) ?
Rin1 Abl inh: 25.2*; Rin1 Abl conf: 17.6*; GFP quench: -0.8; GFP quench DR: >67.5

Results for CN(C)CCCN(C(=O)COc1ccccc1)c1nc2c(F)cccc2s1 ?
UCH37 DUB inh: 5.8; PKA-R1A activ: -10.6; Rin1 Abl inh: -2.4; PKA-R2B activ: -6.4

Results for Cc1[nH]n(-c2ccccc2)c(=O)c1C(c1ccc(C(=O)O)cc1)c1c(C)[nH]n(-c2ccccc2)c1=O ?
UCH37 DUB inh: 8.1; PKA-R1A activ: -7.1; Rin1 Abl inh: 16.7*; PKA-R2B activ: -4.7; Rin1 Abl conf: -0.2; GFP quench: 2.0

How did COc1ccc(NC(=S)NC(=O)c2ccc(Br)o2)cc1 do in these assays?
UCH37 DUB inh: 4.2; PKA-R1A activ: 5.0; Rin1 Abl inh: -0.7; PKA-R2B activ: -6.0

What do the screens show for `O=C(Nc1cccc(NC(=O)c2cccnc2)c1)c1cccnc1`?
UCH37 DUB inh: 1.6; PKA-R1A activ: -2.5; Rin1 Abl inh: 8.6*; PKA-R2B activ: 4.4; Rin1 Abl conf: -1.8; GFP quench: 0.2

How did CC[n+]1c(C)n(C)c2cc(S(=O)(=O)N(C)C)ccc21 do in these assays?
UCH37 DUB inh: 1.3; PKA-R1A activ: 0.9; Rin1 Abl inh: 8.9*; PKA-R2B activ: 9.2; Rin1 Abl conf: -0.9; GFP quench: -2.8

What do the screens show for `COC(=O)c1cccc(NC(=O)c2ccc[n+]([O-])c2)c1`?
UCH37 DUB inh: 0.2; PKA-R1A activ: -2.4; Rin1 Abl inh: 17.1*; PKA-R2B activ: 0.1; Rin1 Abl conf: 23.4*; GFP quench: 0.5; GFP quench DR: >67.5

Results for Cc1sc2ncn(CC(=O)NCC(=O)N3CCN(c4ccccc4F)CC3)c(=O)c2c1C ?
UCH37 DUB inh: 0.0; PKA-R1A activ: -9.5; Rin1 Abl inh: 25.7*; PKA-R2B activ: -5.2; Rin1 Abl conf: -0.1; GFP quench: -5.8

What do the screens show for `COc1cc(/C=C2/C(=O)N(c3ccc(C(=O)O)cc3)N=C2C)cc(OC)c1O`?
UCH37 DUB inh: 9.9; PKA-R1A activ: -4.0; Rin1 Abl inh: 0.1; PKA-R2B activ: 8.0

Results for COC(=O)C=CC(=NNc1ccccc1)c1ccccc1 ?
UCH37 DUB inh: 4.6; PKA-R1A activ: -3.1; Rin1 Abl inh: 9.1*; PKA-R2B activ: -13.1; Rin1 Abl conf: -1.8; GFP quench: -0.6

Results for CCCCCCCCCCCC(=O)NC1CCS(=O)(=O)C1 (stereo not given) ?
UCH37 DUB inh: 4.4; PKA-R1A activ: 5.0; Rin1 Abl inh: -0.6; PKA-R2B activ: 6.7

Results for COc1ccc2c3c(cccc13)C(=O)CC2 ?
UCH37 DUB inh: -14.1; PKA-R1A activ: -2.5; Rin1 Abl inh: 11.6*; PKA-R2B activ: -6.7; Rin1 Abl conf: -2.9; GFP quench: -11.9

How did COCC(=O)Nc1ccc2c(c1)[C@@H]1C[C@H](CC(=O)NCc3cccc(F)c3)O[C@@H](CO)[C@@H]1O2 do in these assays?
PKA-R1A activ: -6.5; Rin1 Abl inh: 49.9*; PKA-R2B activ: -5.0; Rin1 Abl conf: -0.1; GFP quench: 0.6

Results for COc1ccccc1CNC(=O)COC(=O)c1nc(Cl)ccc1Cl ?
UCH37 DUB inh: 1.9; PKA-R1A activ: 0.9; Rin1 Abl inh: 1.8; PKA-R2B activ: -6.7

Results for Cc1onc(-c2c(Cl)cccc2Cl)c1C(=O)NCCCN1CCOCC1 ?
UCH37 DUB inh: 4.8; PKA-R1A activ: 13.0; Rin1 Abl inh: 0.9; PKA-R2B activ: -2.8

How did COc1ccc(OC)c(C(c2c(C)[nH][nH]c2=O)c2c(C)[nH][nH]c2=O)c1 do in these assays?
UCH37 DUB inh: 1.6; PKA-R1A activ: -7.1; Rin1 Abl inh: 7.9*; PKA-R2B activ: 5.6; Rin1 Abl conf: -1.1; GFP quench: 0.5
